MC4R antag cAMP = human MC4R antagonism in cAMP assay. P32245. inhibition, % at 6.5 µM. 0.48% of 360,000 active. MC4R-expressing cells, MTII-stimulated cAMP, LANCE TR-FRET. AID 540295;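 active = inhibition above its plate's cutoff, the mean of tested wells on that plate plus 3 SD, cut at about 29% in these data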
Target sequence (P32245 whole entry, looked up): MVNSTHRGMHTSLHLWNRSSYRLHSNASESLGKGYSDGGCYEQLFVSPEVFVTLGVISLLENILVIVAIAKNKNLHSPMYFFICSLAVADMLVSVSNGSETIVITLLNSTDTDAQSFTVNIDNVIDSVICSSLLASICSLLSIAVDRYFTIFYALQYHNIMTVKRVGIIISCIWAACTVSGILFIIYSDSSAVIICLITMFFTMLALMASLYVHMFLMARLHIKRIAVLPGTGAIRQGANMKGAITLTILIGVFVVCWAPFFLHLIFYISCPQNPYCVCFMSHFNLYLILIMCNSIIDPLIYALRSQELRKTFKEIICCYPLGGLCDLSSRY
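System: U2OS cells stably expressing human melanocortin 4 receptor (MC4R). Reagent: Melanotan II challenge after compound preincubation. Doses: 6.5 µM. Times: 30-min compound, 1-h challenge, 1-h detection, room temperature. Measured by: TR-FRET with Eu-cAMP and labeled anti-cAMP, 671 nm. Replicates: singlicate.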
ATG4B inh = inhibitors of human ATG4B cysteine protease; Q9Y4P1; ATG4B cleavage of LC3-PLA2, NBD-HPC fluorescence, 1 h; inhibition, % at 8.33 µM; 0.51% of 340,000 active; AID 504462; in the data active = inhibition above about 40%
Target sequence (Q9Y4P1 whole entry, looked up): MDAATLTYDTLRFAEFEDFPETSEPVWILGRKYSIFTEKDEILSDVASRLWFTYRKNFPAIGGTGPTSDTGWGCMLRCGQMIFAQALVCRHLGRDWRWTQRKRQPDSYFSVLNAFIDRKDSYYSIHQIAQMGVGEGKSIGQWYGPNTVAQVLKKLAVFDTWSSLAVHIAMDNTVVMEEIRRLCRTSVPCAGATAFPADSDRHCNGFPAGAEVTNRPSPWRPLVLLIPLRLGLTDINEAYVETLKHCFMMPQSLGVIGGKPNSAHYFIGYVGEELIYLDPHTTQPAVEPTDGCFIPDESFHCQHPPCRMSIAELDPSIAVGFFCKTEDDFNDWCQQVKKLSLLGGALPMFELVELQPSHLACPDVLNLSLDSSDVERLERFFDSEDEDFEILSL
MC4R barr agon = activates human MC4R beta-arrestin recruitment. U2OS MC4R beta-arrestin complementation, luminescence; percent of melanotan II response, DMSO zero. activation, % at 8.9 µM. AID 540308. 0.98% of 360,000 active;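 active = activation above a per-plate cutoff, the mean activation of sample wells on that plate plus 3 SD, cut at about 8% in these data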
MPTP inh = blocks calcium-induced mitochondrial swelling; isolated mouse mitochondria, Ca2+ swelling absorbance, 30 min; inhibition, % at 10 µM; 1.4% of 360,000 active;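 active = inhibition of 50% or more, scaled per plate between neutral and stimulator controls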
SMARCA2 act = activators of SMARCA2 function. AID 652017. activation, % at 9.1 µM. 1% of 370,000 active. MG213 cells, MMTV-luciferase reporter, dexamethasone, overnight; in the data active = activation above about 7.8%
Rh123 counter = mitochondrial membrane potential, counter-screen | inhibition, % at 10 µM | shares compounds with MPTP inh | 78% of 5,000 active | isolated mitochondria, Rhodamine 123 fluorescence; in the data active = inhibition above about 22%
MPTP swell DR = MPTP inhibition, dose response swelling confirmation; isolated mitochondria swelling, absorbance; 58% of 780 active; shares compounds with MPTP inh; IC50, µM; in the data active = IC50 below about 20 µM
MPTP cs DR = active in counter-screen for permeability transition pore inhibitors | shares compounds with MPTP inh | isolated mitochondria counterscreen, fluorescence read-out | IC50, µM | 49% of 780 active; in the data active = IC50 below about 80 µM
Of the large screens only hits and unclear results are named; the others gave an inactive call (follow-up assays come after a bar, where shown); ! = not confirmed by another sample. An excerpt weighted towards active compounds, which were near 4.1% of everything screened.

CCOC(=O)C1(CCc2ccccc2)CCN(Cc2c(O)cccc2OC)CC1	MPTP inh 62 | Rh123 counter 88
COC(=O)C1=C(C)N(Cc2ccccc2)C(=NCc2cccc(C(F)(F)F)c2)N[C@H]1c1cccc(C(F)(F)F)c1	MC4R barr agon 21, MPTP inh 88 (no result: SMARCA2 act) | Rh123 counter inactive
Cc1nc2c(-c3ccccc3)c(C)[nH]n2c(=O)c1Cc1ccccc1	none
O=C(Nc1ccc(Cl)cc1)Nc1ccc(N2CCCC2)c(S(=O)(=O)Nc2ccccc2Cl)c1	MPTP inh 98 | Rh123 counter 48
CCc1cc(Cl)c(OC)c(C(=O)NC[C@@H]2CCCN2CC)c1O	MPTP inh 78! | Rh123 counter inactive | MPTP swell DR 9 | MPTP cs DR inactive
CSc1nc(N)nc(SCC(=O)Nc2cccc(F)c2)c1C#N	MPTP inh 93 | Rh123 counter 87
CCOc1ccc(NC(=O)Nc2cc(-c3ccccc3)sc2C(=O)OC)cc1	none
Cc1cccc(C(=O)NC(=S)NNC(=O)COc2c(C)cccc2C)c1	MPTP inh 87 | Rh123 counter inactive | MPTP swell DR 6.7 | MPTP cs DR 39
COc1ccc(OC)c(-c2csc(NC(=O)c3ccccc3F)n2)c1	none
CCOc1ccc(CNC(=O)CCCc2cn(C)c3ccccc23)cc1	none
O=C(Nc1nc(-c2cccs2)c(C(=O)C(F)(F)F)s1)c1ccccc1	MPTP inh 88 | Rh123 counter 98
CN1CCN(/N=C/c2ccc(N(c3ccccc3)c3ccccc3)cc2)CC1	MPTP inh 81 | Rh123 counter inactive
CCCC(=O)c1ccc(N2CCN(C(=O)c3ccccc3Br)CC2)c(F)c1	MPTP inh 80 | Rh123 counter 66
O=C(Nc1ccc(F)cc1)c1oc2ccccc2c1NC(=O)C1CCCC1	none (no result: SMARCA2 act)
Cc1ccc(COC(=O)c2nn(C)c(=O)c3ccccc23)cc1	MPTP inh 55 | Rh123 counter 34
O=C(CSc1nc2ccc([N+](=O)[O-])cc2s1)c1ccc2ccccc2c1	none
CC(C)NC(=S)N/N=C/c1cc(Br)ccc1O	MPTP inh 93 | Rh123 counter 61
O=[N+]([O-])c1cccc(N=Nc2ccc(O)cc2O)c1	MPTP inh 84 | Rh123 counter 73
O=C(Cn1cnc2ccccc2c1=O)N1CCCCC1	none (no result: MC4R antag cAMP, ATG4B inh, MC4R barr agon, MPTP inh)
O=C(COc1ccc(Br)cc1)NCCO	none
COc1ccc(CNS(=O)(=O)c2cc3c(cc2Br)CC(C)N3C(C)=O)cc1 (centres undefined)	none (no result: MC4R antag cAMP, ATG4B inh, MC4R barr agon, MPTP inh)
O=C(CSC1CC(=O)N(CC(c2ccccc2)c2ccccc2)C1=O)Nc1ccc(Cl)cc1 (centres undefined)	MPTP inh 75 | Rh123 counter 79
CN(C)c1ccc(/C=C/c2ccc3ccccc3[n+]2C)cc1	MPTP inh 109 | Rh123 counter 68
COc1ccc(C(C)=O)cc1COC(=O)c1cccnc1Cl	none
COC(=O)C1=C(C)N(Cc2ccccc2C(F)(F)F)C(=NCc2ccccc2)NC1c1cccc(F)c1 (centres undefined)	none (no result: MC4R antag cAMP, ATG4B inh, MC4R barr agon, MPTP inh)
O=C(CSCc1ccc(Cl)cc1Cl)Nc1ccc(O)cc1C(=O)O	none
O=C(CCc1ccccc1)Nc1cc(Cl)ccc1O	MPTP inh 68 | Rh123 counter 81
COC(=O)[C@]12C[C@H](CC(=O)NCc3ccc(C)o3)C(=O)N(Cc3ccco3)C1=C[C@H](C1CCCC1)O[C@@H]2C	none (no result: MC4R antag cAMP, ATG4B inh, MC4R barr agon, MPTP inh)
O=[N+]([O-])c1ccc2nc(SCc3ccccc3Cl)sc2c1	MPTP inh 98 (no result: SMARCA2 act) | Rh123 counter 68
COc1ccc(-c2noc(CSc3nc4ccccc4c(=O)n3-c3ccccc3)n2)cc1	none
CC[C@@H]1C=C(C(=O)O)[C@H](c2ccc3c(c2)OCO3)N1S(=O)(=O)c1ccc(C)cc1	none
Cc1ccc(-n2cc(CN3CCNC(=O)CC3)c(-c3ccc(F)cc3)n2)cc1	none
O=c1c2ccccc2nc(SCc2ccccc2)n1Cc1ccco1	none
CC(C)(C)c1ccc(C(=O)N/N=C/c2cccc(Cl)c2)cc1	MPTP inh 81 | Rh123 counter 84
CCN(CC)C(=O)CSc1nnc(-c2ccc(C(C)(C)C)cc2)n1Cc1ccco1	none (no result: MC4R antag cAMP, ATG4B inh, MC4R barr agon, MPTP inh)
CCCCN1C[C@@H](COCc2ccccc2)Oc2cccc(F)c2S1(=O)=O	none (no result: MC4R antag cAMP, ATG4B inh, MC4R barr agon, MPTP inh)
Cc1nc2c(Br)cc(Br)cc2cc1O	MPTP inh 99 | Rh123 counter 97
COc1ccc(/C=C2/SC(=S)NC2=O)cc1OCc1ccccc1	none
COc1cccc(C(=O)Nc2cc(C(F)(F)F)ccc2Cl)c1	none
Nc1ccccc1N=Cc1ccc(-c2cccc(Cl)c2)o1	MPTP inh 67 | Rh123 counter 66
C=CCN=C1NC(c2ccc(C(F)(F)F)cc2)C(C(=O)OC)=C(C)N1C (centres undefined)	none (no result: MC4R antag cAMP, ATG4B inh, MC4R barr agon, MPTP inh)
O=C(Nc1ccc(Oc2cccc(C(F)(F)F)c2)nc1)c1cccs1	MPTP inh 50 | Rh123 counter 57
CC(C)[C@H](NC(=O)c1ccco1)C(=O)N1CCC[C@H]1C(=O)NCc1ccccc1	none (no result: MC4R antag cAMP, ATG4B inh, MC4R barr agon, MPTP inh)
CC(C)c1ccc(NC2CCCN(C(=O)c3ccnn3C)C2)cc1 (centres undefined)	none
O=C(CSC1=NS(=O)(=O)c2cc(Cl)ccc2N1)Nc1cccc(F)c1	MPTP inh 62 | Rh123 counter 56
COc1ccc(-c2cc(-c3nnc(SCC(=O)Nc4ccccc4-c4ccccc4)n3N)[nH]n2)cc1	none (no result: MC4R antag cAMP, ATG4B inh, MC4R barr agon, MPTP inh)
CCOC(=O)C1(CCOc2ccccc2)CCN(Cc2ccc(OC)c(COC)c2)CC1	MPTP inh 86 | Rh123 counter 74
O=C(Nc1cnn(Cc2ccc(Cl)cc2Cl)c1)c1noc2c1CCCC2	none
COc1cccc(C=C2SC(=S)NC2=O)c1	MPTP inh 56 | Rh123 counter 79
Cc1nn(CCc2nn[nH]n2)c2nc(-c3ccc(C4CCCCC4)cc3)cc(C(F)(F)F)c12	MPTP inh 59 | Rh123 counter 26
CC(C)CSC1=NSC2=NC(=O)/C(=C\c3ccccc3)C(=N)N12	MPTP inh 73 | Rh123 counter 91
Nc1[nH]c2cc(C(F)(F)F)ccc2c1C(=O)N1CCN(CCc2ccccc2)CC1	none (no result: MC4R antag cAMP, ATG4B inh, MC4R barr agon, MPTP inh)
N#C/C(=C(/O)c1ccc2c(c1)OCO2)c1nc2cc(C(F)(F)F)ccc2s1	MPTP inh 84 | Rh123 counter 94
c1ccc(CN2CCN(CCOCCOc3cccc4ccccc34)CC2)cc1	MPTP inh 82 | Rh123 counter inactive | MPTP swell DR inactive | MPTP cs DR 74

Screens (PubChem)
